We go through ten molecules from ChEMBL document CHEMBL1275455, “Resistance and virulence of Pseudomonas aeruginosa clinical strains overproducing the MexCD-OprJ efflux pump” (2008).

In brackets after ≈: the same amount, converted by molar mass.

Assay [1] has as its system Pseudomonas aeruginosa. The assay is described as follows: Antibacterial activity against Pseudomonas aeruginosa 3308 by twofold serial dilution method. Type of assay: functional. In outline: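 MIC by serial twofold agar dilution in cation-adjusted Mueller-Hinton agar, about 10^4 CFU per spot applied with Steers multiple inoculator; plates at 37°C, read visually at 18 and 24 h. Modal values of three independent determinations. For pNF225 carriers, 150 μg/ml ticarcillin was added to growth cultures.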

The test system of assay [2] is Pseudomonas aeruginosa. The assay is described as follows: Antibacterial activity against Pseudomonas aeruginosa EryR by twofold serial dilution method. The assay is classed as functional. Summed up: (§1)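 MIC by twofold serial dilution in Mueller-Hinton agar with adjusted Ca2+ and Mg2+, spotted with a Steers multiple inoculator at about 10^4 CFU per spot. Plates were incubated at 37°C and read visually at 18 and 24 h. Values are modal MICs of three independent determinations.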

The test system of assay [3] is Pseudomonas aeruginosa. The assay is described as follows: microbe, parasite or virus in culture. The following applies: 2126.
Assay [4] concerns Pseudomonas aeruginosa. The assay is described as follows: Antibacterial activity against Pseudomonas aeruginosa 1956 by twofold serial dilution method. Type of assay: functional. In outline:
as §1

For assay [5], the system named is Pseudomonas aeruginosa. The assay is described as follows: Antibacterial activity against Pseudomonas aeruginosa PAO1 by twofold serial dilution method. Type of assay: functional. Summed up: as §1
In assay [6] the test system is Pseudomonas aeruginosa. The assay is described as follows: Antibacterial activity against Pseudomonas aeruginosa FK06 by twofold serial dilution method. Type of assay: functional. Summed up:
as §1

Assay [7] concerns Pseudomonas aeruginosa. The assay is described as follows: Antibacterial activity against Pseudomonas aeruginosa FE60 by twofold serial dilution method. Type of assay: functional. In outline: as §1
Assay [8] has as its system Pseudomonas aeruginosa. The assay is described as follows: microbe, parasite or virus in culture. To be noted: 2439.
Assay [9] relates to Pseudomonas aeruginosa. The assay is described as follows: Activity of beta-lactamase AmpC in Pseudomonas aeruginosa EryR by spectrophotometry. Summed up: (§2)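 Crude French press lysates tested spectrophotometrically with nitrocefin; activity in nmol nitrocefin·min−1·mg protein−1. Induced activity obtained by adding 50 μg/ml cefoxitin to MHB culture 3 h before end of incubation; uninduced without. Triplicate measurements per strain; run-to-run variation under 15%.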

In assay [10] the test system is Pseudomonas aeruginosa PAO1. The assay is described as follows: Activity of beta-lactamase AmpC in Pseudomonas aeruginosa PAO1 by spectrophotometry. In outline: as §2
The subject of assay [11] is Pseudomonas aeruginosa. The assay is described as follows: Activity of beta-lactamase AmpC in Pseudomonas aeruginosa 1956 by spectrophotometry. Summed up:
as §2

For assay [12], the system named is Pseudomonas aeruginosa. The assay is described as follows: Activity of beta-lactamase AmpC in Pseudomonas aeruginosa 2439 by spectrophotometry. Summed up:
as §2

Assay [13] concerns Pseudomonas aeruginosa. The assay is described as follows: Activity of beta-lactamase AmpC in Pseudomonas aeruginosa 2126 by spectrophotometry. In outline: as §2
Assay [14] has as its system Pseudomonas aeruginosa. The assay is described as follows: Activity of beta-lactamase AmpC in Pseudomonas aeruginosa 3308 by spectrophotometry. In outline:
as §2

In assay [15] the test system is Pseudomonas aeruginosa. The assay is described as follows: Antibacterial activity against Pseudomonas aeruginosa 1956 harboring pNF225 carrying nfxB by twofold serial dilution method. Type of assay: functional. Summed up: (§3)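 nfxB plasmid pNF225 was electroporated into the strains and kept by adding 150 μg/ml ticarcillin to growth media. MIC by twofold serial dilution in cation-adjusted Mueller-Hinton agar, about 10^4 CFU per spot by Steers inoculator, at 37°C. Plates were read visually at 18 and 24 h. Values are modal MICs of three independent determinations.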

For assay [16], the system named is Pseudomonas aeruginosa. The assay is described as follows: Antibacterial activity against Pseudomonas aeruginosa EryR harboring pNF225 carrying nfxB by twofold serial dilution method. Type of assay: functional. Summed up:
as §3

Assay [17] relates to Pseudomonas aeruginosa. The assay is described as follows: Antibacterial activity against Pseudomonas aeruginosa 2126 harboring pNF225 carrying nfxB by twofold serial dilution method. The assay is classed as functional. In outline: as §3
For assay [18], the system named is Pseudomonas aeruginosa. The assay is described as follows: Antibacterial activity against Pseudomonas aeruginosa FK06 harboring pNF225 carrying nfxB by twofold serial dilution method. Type of assay: functional. Summed up: as §3
The subject of assay [19] is Pseudomonas aeruginosa. The assay is described as follows: Antibacterial activity against Pseudomonas aeruginosa 3308 harboring pNF225 carrying nfxB by twofold serial dilution method. The assay is classed as functional. In outline:
as §3

In assay [20] the test system is Pseudomonas aeruginosa. The assay is described as follows: Antibacterial activity against Pseudomonas aeruginosa 2439 harboring pNF225 carrying nfxB by twofold serial dilution method. The assay is classed as functional. Summed up: as §3

For `CO/N=C(\C(=O)N[C@@H]1C(=O)N2C(C(=O)[O-])=C(C[N+]3(C)CCCC3)CS[C@H]12)c1csc(N)n1`, the MIC against Pseudomonas aeruginosa [1] worked out at 4 µg/mL (≈ 8.32 µM); in the assay with Pseudomonas aeruginosa [2] it was 8 µg/mL (≈ 16.6 µM); in the assay with Pseudomonas aeruginosa [3], 8 µg/mL (≈ 16.6 µM); in the assay on Pseudomonas aeruginosa [4] it was 2 µg/mL (≈ 4.16 µM); with Pseudomonas aeruginosa [5], 2 µg/mL (≈ 4.16 µM); against Pseudomonas aeruginosa [6], 8 µg/mL (≈ 16.6 µM). Further, the MIC against Pseudomonas aeruginosa [7] came out at 2 µg/mL (≈ 4.16 µM); in the assay on Pseudomonas aeruginosa [8], 8 µg/mL (≈ 16.6 µM).
As to `O=C(Cc1cccs1)N[C@@H]1C(=O)N2C(C(=O)O)=C(/C=C/c3ccc([N+](=O)[O-])cc3[N+](=O)[O-])CS[C@H]12`, the Activity in the assay on Pseudomonas aeruginosa [9] came out at 3110 nmol/min/mg; in assay [10] it was 1820 nmol/min/mg; with Pseudomonas aeruginosa [11], 4550 nmol/min/mg; with Pseudomonas aeruginosa [12] it was 2680 nmol/min/mg; with Pseudomonas aeruginosa [13], 5140 nmol/min/mg; in the assay with Pseudomonas aeruginosa [14] it was 2670 nmol/min/mg.
As to `NCC[C@H](O)C(=O)N[C@@H]1C[C@H](N)[C@@H](O[C@H]2O[C@H](CN)[C@@H](O)[C@H](O)[C@H]2O)[C@H](O)[C@H]1O[C@H]1O[C@H](CO)[C@@H](O)[C@H](N)[C@H]1O` [AMIKACIN], the MIC against Pseudomonas aeruginosa [1] came to 0.5 µg/mL (≈ 0.854 µM); against Pseudomonas aeruginosa [15], 2 µg/mL (≈ 3.42 µM); with Pseudomonas aeruginosa [16], 8 µg/mL (≈ 13.7 µM); against Pseudomonas aeruginosa [17], 2 µg/mL (≈ 3.42 µM); against Pseudomonas aeruginosa [2], 2 µg/mL (≈ 3.42 µM); in the assay with Pseudomonas aeruginosa [3], 1 µg/mL (≈ 1.71 µM). The MIC against Pseudomonas aeruginosa [4] stood at 1 µg/mL (≈ 1.71 µM); in the assay with Pseudomonas aeruginosa [18], 1 µg/mL (≈ 1.71 µM); against Pseudomonas aeruginosa [5], 4 µg/mL (≈ 6.83 µM); in the assay on Pseudomonas aeruginosa [6] it was 1 µg/mL (≈ 1.71 µM); against Pseudomonas aeruginosa [19], 1 µg/mL (≈ 1.71 µM); in the assay with Pseudomonas aeruginosa [7] it was 1 µg/mL (≈ 1.71 µM). Further, the MIC came to 2 µg/mL (≈ 3.42 µM) with Pseudomonas aeruginosa [20] and 1 µg/mL (≈ 1.71 µM) in the assay on Pseudomonas aeruginosa [8].
Take `C[C@H]1[C@H](NC(=O)/C(=N\OC(C)(C)C(=O)O)c2csc(N)n2)C(=O)N1S(=O)(=O)O` [AZTREONAM]: the MIC against Pseudomonas aeruginosa [1] worked out at 1 µg/mL (≈ 2.3 µM); against Pseudomonas aeruginosa [2] it was 1 µg/mL (≈ 2.3 µM); in the assay with Pseudomonas aeruginosa [3], 1 µg/mL (≈ 2.3 µM); against Pseudomonas aeruginosa [4], 1 µg/mL (≈ 2.3 µM); in the assay on Pseudomonas aeruginosa [18], 4 µg/mL (≈ 9.19 µM); against Pseudomonas aeruginosa [6], 1 µg/mL (≈ 2.3 µM). In addition, the MIC came out at 4 µg/mL (≈ 9.19 µM) in the assay with Pseudomonas aeruginosa [19], 4 µg/mL (≈ 9.19 µM) against Pseudomonas aeruginosa [7] and 1 µg/mL (≈ 2.3 µM) with Pseudomonas aeruginosa [8].
`O=C(N[C@H](CO)[C@H](O)c1ccc([N+](=O)[O-])cc1)C(Cl)Cl` [CHLORAMPHENICOL]: the MIC is 128 µg/mL (≈ 396 µM) against Pseudomonas aeruginosa [1]; 64 µg/mL (≈ 198 µM) with Pseudomonas aeruginosa [15]; 32 µg/mL (≈ 99 µM) in the assay on Pseudomonas aeruginosa [16]; 32 µg/mL (≈ 99 µM) with Pseudomonas aeruginosa [17]; 128 µg/mL (≈ 396 µM) with Pseudomonas aeruginosa [2]; 128 µg/mL (≈ 396 µM) in the assay with Pseudomonas aeruginosa [3]. Further, the MIC in the assay on Pseudomonas aeruginosa [4] was 128 µg/mL (≈ 396 µM); with Pseudomonas aeruginosa [18], 64 µg/mL (≈ 198 µM); in the assay with Pseudomonas aeruginosa [5] it was 64 µg/mL (≈ 198 µM); against Pseudomonas aeruginosa [6] it was 128 µg/mL (≈ 396 µM); against Pseudomonas aeruginosa [19], 64 µg/mL (≈ 198 µM); against Pseudomonas aeruginosa [7], 64 µg/mL (≈ 198 µM). In addition, the MIC in the assay on Pseudomonas aeruginosa [20] was 64 µg/mL (≈ 198 µM); with Pseudomonas aeruginosa [8] it was 128 µg/mL (≈ 396 µM).
Take `O=C(O)c1cn(C2CC2)c2cc(N3CCNCC3)c(F)cc2c1=O` [CIPROFLOXACIN]: the MIC against Pseudomonas aeruginosa [4] was 1 µg/mL (≈ 3.02 µM); against Pseudomonas aeruginosa [19] it was 0.12 µg/mL (≈ 0.362 µM); against Pseudomonas aeruginosa [7], 0.12 µg/mL (≈ 0.362 µM).
`C[C@@H](O)[C@H]1C(=O)N2C(C(=O)O)=C(SCCNC=N)C[C@H]12` [IMIPENEM ANHYDROUS]: the MIC stood at 0.12 µg/mL (≈ 0.401 µM) in the assay on Pseudomonas aeruginosa [1]; 4 µg/mL (≈ 13.4 µM) in the assay with Pseudomonas aeruginosa [15]; 2 µg/mL (≈ 6.68 µM) in the assay with Pseudomonas aeruginosa [16]; 1 µg/mL (≈ 3.34 µM) with Pseudomonas aeruginosa [17]; 0.5 µg/mL (≈ 1.67 µM) with Pseudomonas aeruginosa [2]; 0.5 µg/mL (≈ 1.67 µM) against Pseudomonas aeruginosa [3]. Moreover, the MIC against Pseudomonas aeruginosa [4] stood at 2 µg/mL (≈ 6.68 µM); against Pseudomonas aeruginosa [18] it was 2 µg/mL (≈ 6.68 µM); against Pseudomonas aeruginosa [5] it was 2 µg/mL (≈ 6.68 µM); with Pseudomonas aeruginosa [6], 0.5 µg/mL (≈ 1.67 µM); against Pseudomonas aeruginosa [19] it was 2 µg/mL (≈ 6.68 µM); against Pseudomonas aeruginosa [7], 2 µg/mL (≈ 6.68 µM). The MIC in the assay with Pseudomonas aeruginosa [20] was 2 µg/mL (≈ 6.68 µM); in the assay with Pseudomonas aeruginosa [8] it was 0.5 µg/mL (≈ 1.67 µM).
On to `CC1(C)S[C@@H]2[C@H](NC(=O)[C@H](C(=O)O)c3ccsc3)C(=O)N2[C@H]1C(=O)O` [TICARCILLIN], for which the MIC in the assay on Pseudomonas aeruginosa [1] worked out at 2 µg/mL (≈ 5.2 µM); against Pseudomonas aeruginosa [2] it was 2 µg/mL (≈ 5.2 µM); in the assay with Pseudomonas aeruginosa [3], 4 µg/mL (≈ 10.4 µM); against Pseudomonas aeruginosa [4], 8 µg/mL (≈ 20.8 µM); in the assay with Pseudomonas aeruginosa [5], 16 µg/mL (≈ 41.6 µM); against Pseudomonas aeruginosa [6] it was 4 µg/mL (≈ 10.4 µM). Moreover, the MIC in the assay on Pseudomonas aeruginosa [7] came to 16 µg/mL (≈ 41.6 µM); with Pseudomonas aeruginosa [8], 4 µg/mL (≈ 10.4 µM).
As to `NC[C@H]1O[C@H](O[C@H]2[C@H](O)[C@@H](O[C@H]3O[C@H](CO)[C@@H](O)[C@H](N)[C@H]3O)[C@H](N)C[C@@H]2N)[C@H](N)C[C@@H]1O` [TOBRAMYCIN], the MIC was 0.12 µg/mL (≈ 0.257 µM) against Pseudomonas aeruginosa [1]; 0.5 µg/mL (≈ 1.07 µM) with Pseudomonas aeruginosa [15]; 1 µg/mL (≈ 2.14 µM) in the assay on Pseudomonas aeruginosa [16]; 0.5 µg/mL (≈ 1.07 µM) in the assay with Pseudomonas aeruginosa [17]; 0.25 µg/mL (≈ 0.535 µM) against Pseudomonas aeruginosa [2]; 0.25 µg/mL (≈ 0.535 µM) with Pseudomonas aeruginosa [3]. Further, the MIC stood at 0.25 µg/mL (≈ 0.535 µM) against Pseudomonas aeruginosa [4]; 0.25 µg/mL (≈ 0.535 µM) with Pseudomonas aeruginosa [18]; 0.5 µg/mL (≈ 1.07 µM) in the assay on Pseudomonas aeruginosa [5]; 0.25 µg/mL (≈ 0.535 µM) in the assay on Pseudomonas aeruginosa [6]; 0.25 µg/mL (≈ 0.535 µM) in the assay on Pseudomonas aeruginosa [19]; 0.25 µg/mL (≈ 0.535 µM) in the assay with Pseudomonas aeruginosa [7]. In addition, the MIC with Pseudomonas aeruginosa [20] stood at 0.5 µg/mL (≈ 1.07 µM); against Pseudomonas aeruginosa [8] it was 0.25 µg/mL (≈ 0.535 µM).
Turning to GENTAMICIN, the MIC with Pseudomonas aeruginosa [1] worked out at 0.25 µg/mL; against Pseudomonas aeruginosa [15] it was 2 µg/mL; in the assay with Pseudomonas aeruginosa [16] it was 2 µg/mL; with Pseudomonas aeruginosa [17] it was 2 µg/mL; against Pseudomonas aeruginosa [2] it was 1 µg/mL; in the assay with Pseudomonas aeruginosa [4] it was 1 µg/mL. Moreover, the MIC was 2 µg/mL with Pseudomonas aeruginosa [5], 1 µg/mL in the assay with Pseudomonas aeruginosa [19], 0.25 µg/mL against Pseudomonas aeruginosa [7] and 2 µg/mL in the assay on Pseudomonas aeruginosa [20].
